Results: ChEMBL document CHEMBL4811275, “Iodinated 1,2-diacylhydrazines, benzohydrazide-hydrazones and their analogues as dual antimicrobial and cytotoxic agents” (Bioorg Med Chem, 2021)
In brackets after ≈: the same amount, converted by molar mass. Activity calls are given as the source filed them. No cut-off for these calls is given here.

Legend:
[1] = tested on: Staphylococcus epidermidis; test: Antibacterial activity against Staphylococcus epidermidis ATCC 12228 assessed as reduction in bacterial growth incubated for 24 hrs by broth microdilution method; assay type: functional
Summary of the method: (§1)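 Cation-adjusted Mueller-Hinton broth microdilution per EUCAST, modified; compounds from DMSO stocks, final DMSO ≤1% v/v; scale starting from 0.49 µM. Static incubation at 35 ± 2 °C, dark, humidified, read at 24 and 48 h. MIC = lowest concentration with no visible growth by eye; duplicates, parallel readings within one dilution step; growth and medium/DMSO controls included.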

Enterococcus faecalis [2] = test: Antibacterial activity against Enterococcus faecalis ATCC 29212 assessed as reduction in bacterial growth incubated for 24 hrs by broth microdilution method; assay type: functional; summary of the method: as §1
Candida albicans [3] = test: Antifungal activity against Candida albicans ATCC 24443 assessed as reduction in fungal growth incubated for 48 hrs by broth microdilution method; assay type: functional
Summary of the method: (§2)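 Broth microdilution per EUCAST (yeasts and moulds), modified: twofold dilutions from DMSO (final ≤1% v/v) in RPMI-1640 with L-glutamine, 2% glucose, MOPS-buffered pH 7.0; scale from 0.49 µM. Static, dark, humidified, 35 ± 2 °C for 24 and 48 h (Trichophyton interdigitale 72 and 120 h). MIC = complete visible inhibition by eye; duplicates within one dilution step.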

HepG2 [4] = test: Antiproliferative activity against human HepG2 cells assessed as increase in caspase 3/7 level at 1 uM incubated for 24 hrs by Caspase-glo reagent based microplate reader analysis relative to control; assay type: functional
Summary of the method: (§3)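 HepG2 cells seeded at 15 000/well, compounds diluted in complete MEM, 24 h at 37 °C, 5% CO2; untreated vehicle controls. Caspase-Glo 3/7 reagent added, shaken 350 rpm at room temperature 60 min in dark, luminescence read. Expressed as fold of untreated control; triplicate wells, mean ± SD with n = 6.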

Escherichia coli [5] = test: Antibacterial activity against Escherichia coli ATCC 25922 assessed as reduction in bacterial growth incubated for 24 hrs by broth microdilution method; assay type: functional; summary of the method: as §1
HepG2 [6] = test: Cytotoxicity against human HepG2 cells assessed as reduction in cell viability incubated for 24 hrs by cell-titer 96 aqueous one solution cell proliferation assay; assay type: functional, cell-based; conditions: HepG2, 24 h
Pichia kudriavzevii [7] = test: Antifungal activity against Candida krusei ATCC 6258 assessed as reduction in fungal growth incubated for 24 hrs by broth microdilution method; assay type: functional; summary of the method: as §2
Candida albicans [8] = test: Antifungal activity against Candida albicans ATCC 24443 assessed as reduction in fungal growth incubated for 24 hrs by broth microdilution method; assay type: functional; summary of the method: as §2
[9] = tested on: Trichophyton interdigitale; test: Antifungal activity against Trichophyton interdigitale ATCC 9533 assessed as reduction in fungal growth incubated for 120 hrs by broth microdilution method; assay type: functional; summary of the method: as §2
HK-2 = test: Cytotoxicity against human HK-2 cells assessed as reduction in cell viability incubated for 24 hrs by cell-titer 96 aqueous one solution cell proliferation assay; assay type: cell-based; conditions: HK-2, 24 h
Lichtheimia corymbifera [10] = test: Antifungal activity against Lichtheimia corymbifera CCM 8077 assessed as reduction in fungal growth incubated for 48 hrs by broth microdilution method; assay type: functional; summary of the method: as §2
Escherichia coli [11] = test: Antibacterial activity against Escherichia coli ATCC 25922 assessed as reduction in bacterial growth incubated for 48 hrs by broth microdilution method; assay type: functional; summary of the method: as §1
[12] = tested on: Trichophyton interdigitale; test: Antifungal activity against Trichophyton interdigitale ATCC 9533 assessed as reduction in fungal growth incubated for 72 hrs by broth microdilution method; assay type: functional; summary of the method: as §2
Staphylococcus aureus [13] = test: Antibacterial activity against Staphylococcus aureus ATCC 29213 assessed as reduction in bacterial growth incubated for 48 hrs by broth microdilution method; assay type: functional; summary of the method: as §1
HepG2 [14] = test: Antiproliferative activity against human HepG2 cells assessed as increase in caspase 3/7 level at 100 uM incubated for 24 hrs by Caspase-glo reagent based microplate reader analysis relative to control; assay type: functional; summary of the method: as §3
Lichtheimia corymbifera [15] = test: Antifungal activity against Lichtheimia corymbifera CCM 8077 assessed as reduction in fungal growth incubated for 24 hrs by broth microdilution method; assay type: functional; summary of the method: as §2
Staphylococcus aureus [16] = test: Antibacterial activity against methicillin-resistant Staphylococcus aureus ATCC 43300 assessed as reduction in bacterial growth incubated for 24 hrs by broth microdilution method; assay type: functional
Summary of the method: (§4)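 EUCAST-based broth microdilution in cation-adjusted Mueller-Hinton broth. DMSO stocks, final DMSO ≤1% v/v, concentration scale starting from 0.49 µM. Static incubation at 35 ± 2 °C, dark and humidified. Run in duplicate, accepted only if parallel MICs differ by at most one dilution step. MIC is the lowest concentration with no visible growth by naked eye.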

Candida parapsilosis [17] = test: Antifungal activity against Candida parapsilosis ATCC 22019 assessed as reduction in fungal growth incubated for 24 hrs by broth microdilution method; assay type: functional; conditions: Lodderomyces parapsilosis; summary of the method: as §2
Staphylococcus aureus [18] = test: Antibacterial activity against Staphylococcus aureus ATCC 29213 assessed as reduction in bacterial growth incubated for 24 hrs by broth microdilution method; assay type: functional; summary of the method: as §1
Staphylococcus aureus [19] = test: Antibacterial activity against methicillin-resistant Staphylococcus aureus ATCC 43300 assessed as reduction in bacterial growth incubated for 48 hrs by broth microdilution method; assay type: functional; summary of the method: as §4
Candida parapsilosis [20] = test: Antifungal activity against Candida parapsilosis ATCC 22019 assessed as reduction in fungal growth incubated for 48 hrs by broth microdilution method; assay type: functional; conditions: Lodderomyces parapsilosis; summary of the method: as §2
Pichia kudriavzevii [21] = test: Antifungal activity against Candida krusei ATCC 6258 assessed as reduction in fungal growth incubated for 48 hrs by broth microdilution method; assay type: functional; summary of the method: as §2
[22] = tested on: Staphylococcus epidermidis; test: Antibacterial activity against Staphylococcus epidermidis ATCC 12228 assessed as reduction in bacterial growth incubated for 48 hrs by broth microdilution method; assay type: functional; summary of the method: as §1
Enterococcus faecalis [23] = test: Antibacterial activity against Enterococcus faecalis ATCC 29212 assessed as reduction in bacterial growth incubated for 48 hrs by broth microdilution method; assay type: functional; summary of the method: as §1
Klebsiella pneumoniae = test: Antibacterial activity against Klebsiella pneumoniae ATCC 10031 assessed as reduction in bacterial growth measured for 24 to 48 hrs by broth microdilution method; assay type: functional, organism-based; conditions: time 24-48 hrs; summary of the method: as §1
Serratia marcescens = test: Antibacterial activity against clinical isolate Serratia marcescens assessed as reduction in bacterial growth measured for 24 to 48 hrs by broth microdilution method; assay type: functional, organism-based; conditions: time 24-48 hrs; summary of the method: as §1
Pseudomonas aeruginosa = test: Antibacterial activity against Pseudomonas aeruginosa ATCC 27853 assessed as reduction in bacterial growth measured for 24 to 48 hrs by broth microdilution method; assay type: functional, organism-based; conditions: time 24-48 hrs; summary of the method: as §1
Staphylococcus aureus [24] = test: Antibacterial activity against methicillin-susceptible Staphylococcus aureus CCM 4223 assessed as reduction in bacterial growth measured for 24 to 48 hrs by broth microdilution method; assay type: functional, organism-based; conditions: time 24-48 hrs; summary of the method: as §1
[25] = Therapeutic index, ratio of IC50 for cytotoxicity against human HepG2 cells to MIC for antifungal activity against Candida albicans ATCC 24443

Structure (SMILES) | MIC [1] | MIC (Enterococcus faecalis [2]) | MIC (Candida albicans [3]) | MIC (Escherichia coli [5]) | IC50 (HepG2 [6]) | MIC (Pichia kudriavzevii [7]) | MIC (Candida albicans [8]) | MIC [9] | MIC (Lichtheimia corymbifera [10]) | MIC (Escherichia coli [11]) | MIC [12] | MIC (Staphylococcus aureus [13]) | MIC (Lichtheimia corymbifera [15]) | MIC (Staphylococcus aureus [16]) | MIC (Candida parapsilosis [17]) | MIC (Staphylococcus aureus [18]) | MIC (Staphylococcus aureus [19]) | MIC (Candida parapsilosis [20]) | MIC [22] | MIC (Enterococcus faecalis [23]) | further results
O=C(N/N=C/c1cc(I)cc(I)c1O)c1ccc(F)cc1 | 31.2 µM (≈ 15.9 µg/mL) | 31.2 µM (≈ 15.9 µg/mL) | 125 µM (≈ 63.8 µg/mL) | > 500 µM | 12.1 µM | 125 µM (≈ 63.8 µg/mL) | 62.5 µM (≈ 31.9 µg/mL) | 62.5 µM (≈ 31.9 µg/mL) | 125 µM (≈ 63.8 µg/mL) | > 500 µM | 15.6 µM (≈ 7.97 µg/mL) | 31.2 µM (≈ 15.9 µg/mL) | 125 µM (≈ 63.8 µg/mL) | 15.6 µM (≈ 7.97 µg/mL) | 62.5 µM (≈ 31.9 µg/mL) | 15.6 µM (≈ 7.97 µg/mL) | 31.2 µM (≈ 15.9 µg/mL) | 125 µM (≈ 63.8 µg/mL) | 31.2 µM (≈ 15.9 µg/mL) | 62.5 µM (≈ 31.9 µg/mL) | fold change (FC) (HepG2 [4]): 1.36; IC50 (HK-2): 55.6 µM; fold change (FC) (HepG2 [14]): 1.33; MIC (Pichia kudriavzevii [21]): 125 µM (≈ 63.8 µg/mL)
Oc1c(I)cc(I)cc1CNNC(O)c1ccc(F)cc1 (stereo not drawn) | 7.81 µM (≈ 4.01 µg/mL) | 15.6 µM (≈ 8.03 µg/mL) | > 500 µM | > 500 µM | 41.9 µM | > 500 µM | > 500 µM | 62.5 µM (≈ 32.1 µg/mL) | > 500 µM | > 500 µM | 62.5 µM (≈ 32.1 µg/mL) | 15.6 µM (≈ 8.03 µg/mL) | > 500 µM | 31.2 µM (≈ 16.1 µg/mL) | > 500 µM | 15.6 µM (≈ 8.03 µg/mL) | 62.5 µM (≈ 32.1 µg/mL) | > 500 µM | 7.81 µM (≈ 4.01 µg/mL) | 15.6 µM (≈ 8.03 µg/mL) | MIC (Pichia kudriavzevii [21]): > 500 µM
O=C(N/N=C/c1cc(I)cc(I)c1O)c1ccc(O)cc1 | 62.5 µM (≈ 31.8 µg/mL) | 250 µM (≈ 127 µg/mL) | – | 250 µM (≈ 127 µg/mL) | 19.2 µM | – | – | – | – | 250 µM (≈ 127 µg/mL) | – | 62.5 µM (≈ 31.8 µg/mL) | – | 62.5 µM (≈ 31.8 µg/mL) | – | 31.2 µM (≈ 15.9 µg/mL) | 62.5 µM (≈ 31.8 µg/mL) | – | 125 µM (≈ 63.5 µg/mL) | 250 µM (≈ 127 µg/mL) | Activity (Klebsiella pneumoniae): inactive; Activity (Serratia marcescens): inactive; Activity (Pseudomonas aeruginosa): inactive; Activity (Staphylococcus aureus [24]): Active
O=C(N/N=C/c1cc(I)cc(I)c1O)c1ccc([N+](=O)[O-])cc1 | 31.2 µM (≈ 16.8 µg/mL) | 62.5 µM (≈ 33.6 µg/mL) | 7.81 µM (≈ 4.19 µg/mL) | > 125 µM | 24.7 µM | 62.5 µM (≈ 33.6 µg/mL) | 1.95 µM (≈ 1.05 µg/mL) | 15.6 µM (≈ 8.39 µg/mL) | 62.5 µM (≈ 33.6 µg/mL) | > 125 µM | 3.9 µM (≈ 2.09 µg/mL) | 62.5 µM (≈ 33.6 µg/mL) | 31.2 µM (≈ 16.8 µg/mL) | 31.2 µM (≈ 16.8 µg/mL) | > 125 µM | 31.2 µM (≈ 16.8 µg/mL) | 62.5 µM (≈ 33.6 µg/mL) | > 125 µM | 62.5 µM (≈ 33.6 µg/mL) | 125 µM (≈ 67.1 µg/mL) | Ratio [25]: 13.1; IC50 (HK-2): 26.8 µM; MIC (Pichia kudriavzevii [21]): > 125 µM
